Active and inactive are the calls of the source. No cut-off for these calls is given here.
Experiments:
[1] = biological target: 3',5'-cyclic-AMP phosphodiesterase 4D (Homo sapiens, UniProt Q08499); assay: Inhibition of human PDE4D2 (86 to 413 residues) catalytic domain using [3H]-cAMP as substrate after 15 mins by liquid scintillation counting method
[2] = Antioxidant activity assessed as trolox equivalent of AAPH-induced radical scavenging activity at 10 to 20 uM preincubated for 10 mins followed by AAPH addition measured every minute for 120 mins by ORAC fluorescein assay; assay type: functional
Procedure, shortened: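 ORAC values are expressed as trolox equivalents, mean ± SD of three independent experiments.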

[3] = Metal chelating activity of the compound assessed as formation of cupric-compound complex at 50 uM after 30 mins by UV-vis spectrophotometric analysis
Procedure, shortened: (§1)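 UV-vis absorption spectra of compound (50 µM) were recorded in HEPES buffer alone and with 50 µM CuSO4, ZnCl2, FeSO4 or FeCl3, and spectral changes were assessed.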

[4] = Metal chelating activity of the compound assessed as formation of zinc-compound complex at 50 uM after 30 mins by UV-vis spectrophotometric analysis; procedure, shortened: as §1
[5] = Metal chelating activity of the compound assessed as formation of ferric-compound complex at 50 uM after 30 mins by UV-vis spectrophotometric analysis; procedure, shortened: as §1
[6] = Metal chelating activity of the compound assessed as formation of ferrous-compound complex at 50 uM after 30 mins by UV-vis spectrophotometric analysis; procedure, shortened: as §1
[7] = test system: SH-SY5Y; assay: Cytotoxicity against human SH-SY5Y cells assessed as effect on cell viability at 10 uM after 24 hrs by MTT assay; assay type: cell-based
Procedure, shortened: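 SH-SY5Y viability was measured by MTT after exposure to compounds at 10 µM. Results are percent of vehicle control from three independent experiments.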

[8] = test system: SH-SY5Y; assay: Antioxidant activity in human SH-SY5Y cells assessed as inhibition of t-BuOOH-induced intracellular oxidative stress by measuring ROS level preincubated for 24 hrs followed by t-BuOOH addition and measured after 30 mins by DCFH-DA dye-based fluorescence assay; assay type: functional, cell-based
[9] = Metal chelating activity assessed as inhibition of Cu(II)/ascorbate-induced ROS production by measuring […] level at 10 uM by fluorescence assay
Procedure, shortened: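 A Cu-ascorbate redox system in PBS (pH 7.4) at 37 °C, with Cu(II) 5 µM, ascorbate 150 µM and coumarin-3-carboxylic acid 50 µM as the hydroxyl radical trap. Compound was pre-incubated 10 min before ascorbate was added. Fluorescence of 7-hydroxy-CCA (ex 395, em 450 nm) was read every 30 s for 15 min.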

[10] = Acute Toxicity in C57BL/6 mouse assessed as mouse mortality up to 2000 mg/kg, ig measured over 14 days; assay type: organism-based; conditions: in vivo, po, 336 h
Procedure, shortened: (§2)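 Mice given a single intragastric dose of test compound at various dosages, then observed for 14 days for death and abnormal behaviour. On day 14, animals were sacrificed and heart, liver, lungs and kidneys examined.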

[11] = Acute Toxicity in C57BL/6 mouse assessed as abnormal behavior up to 2000 mg/kg, ig measured over 14 days; assay type: organism-based; conditions: in vivo, po, 336 h; procedure, shortened: as §2
[12] = Acute Toxicity in C57BL/6 mouse up to 2000 mg/kg, ig measured every 14 days; assay type: organism-based; conditions: in vivo, po, 336 h; procedure, shortened: as §2
[13] = Hepatotoxicity in C57BL/6 mouse assessed as abnormal changes up to 2000 mg/kg, ig after 14 days by microscopic analysis; assay type: toxicity, organism-based; conditions: in vivo, po, 336 h; procedure, shortened: as §2
[14] = Hepatotoxicity in C57BL/6 mouse assessed as tissue damage up to 2000 mg/kg, ig after 14 days by microscopic analysis; assay type: toxicity, organism-based; conditions: in vivo, po, 336 h; procedure, shortened: as §2
[15] = Cardiotoxicity in C57BL/6 mouse assessed as abnormal changes up to 2000 mg/kg, ig after 14 days by microscopic analysis; assay type: toxicity, organism-based; conditions: in vivo, po, 336 h; procedure, shortened: as §2
[16] = Cardiotoxicity in C57BL/6 mouse assessed as tissue damage up to 2000 mg/kg, ig after 14 days by microscopic analysis; assay type: toxicity, organism-based; conditions: in vivo, po, 336 h; procedure, shortened: as §2
[17] = Nephrotoxicity in C57BL/6 mouse assessed as abnormal changes up to 2000 mg/kg, ig after 14 days by microscopic analysis; assay type: toxicity, organism-based; conditions: in vivo, po, 336 h; procedure, shortened: as §2
[18] = Nephrotoxicity in C57BL/6 mouse assessed as tissue damage up to 2000 mg/kg, ig after 14 days by microscopic analysis; assay type: toxicity, organism-based; conditions: in vivo, po, 336 h; procedure, shortened: as §2
[19] = Acute Toxicity in C57BL/6 mouse lung assessed as abnormal changes up to 2000 mg/kg, ig after 14 days by microscopic analysis; assay type: organism-based; conditions: in vivo, po, 336 h; procedure, shortened: as §2
[20] = Acute Toxicity in C57BL/6 mouse lung assessed as tissue damage up to 2000 mg/kg, ig after 14 days by microscopic analysis; assay type: organism-based; conditions: in vivo, po, 336 h; procedure, shortened: as §2
[21] = test system: Mus musculus; assay: Cognition enhancement activity in amyloid beta (25 to 35 residues) induced C57BL/6J mouse model of Alzheimer's disease assessed as decrease in escape latancy at 30 mg/kg/day, ig administered for 26 consecutive days by Morris water maze test; assay type: functional, organism-based
Procedure, shortened: (§3)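 Mice were randomized into 7 groups. All except sham got an ICV injection of Aβ25-35 (3 nmol); sham got the same volume of saline ICV. Dosing was intragastric daily for 26 days, with 0.5% CMC-Na as vehicle for sham and model. Body weight, diarrhea and emesis-like behavior were monitored.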

[22] = Toxicity in amyloid beta (25 to 35 residues) induced C57BL/6J mouse model of Alzheimer's disease assessed as loss of body weight at 30 mg/kg/day, ig administered for 26 consecutive days; assay type: organism-based; conditions: in vivo, po; procedure, shortened: as §3
[23] = Toxicity in amyloid beta (25 to 35 residues) induced C57BL/6J mouse model of Alzheimer's disease assessed as diarrhea at 30 mg/kg/day, ig administered for 26 consecutive days; assay type: organism-based; conditions: in vivo, po; procedure, shortened: as §3
[24] = Toxicity in amyloid beta (25 to 35 residues) induced C57BL/6J mouse model of Alzheimer's disease assessed as emesis at 30 mg/kg/day, ig administered for 26 consecutive days; assay type: organism-based; conditions: in vivo, po; procedure, shortened: as §3
[25] = test system: Mus musculus; assay: Cognition enhancement activity in amyloid beta (25 to 35 residues) induced C57BL/6J mouse model of Alzheimer's disease assessed as swimming speed at 30 mg/kg/day, ig administered for 26 consecutive days by Morris water maze test (reference value: 15.6 +/- 2.4 cm/sec); assay type: functional; procedure, shortened: as §3
[26] = test system: Mus musculus; assay: Cognition enhancement activity in amyloid beta (25 to 35 residues) induced C57BL/6J mouse model of Alzheimer's disease assessed as increase in number of virtual platform crossing at 30 mg/kg/day, ig administered for 26 consecutive days by Morris water maze test; assay type: functional, organism-based; procedure, shortened: as §3
[27] = test system: Mus musculus; assay: Cognition enhancement activity in amyloid beta (25 to 35 residues) induced C57BL/6J mouse model of Alzheimer's disease assessed as swimming path length in virtual platform at 30 mg/kg/day, ig administered for 26 consecutive days by Morris water maze test (10.2 +/- 3.2 cm); assay type: functional; procedure, shortened: as §3
[28] = test system: Mus musculus; assay: Cognition enhancement activity in amyloid beta (25 to 35 residues) induced C57BL/6J mouse model of Alzheimer's disease assessed as swimming time in effective region at 30 mg/kg/day, ig administered for 26 consecutive days by Morris water maze test (4.3 +/- 1.3 sec); assay type: functional; procedure, shortened: as §3
[29] = test system: Mus musculus; assay: (§4) Neuroprotection in C57BL/6J mouse model of amyloid beta (25 to 35 residues) induced Alzheimer's disease assessed as reduction in ratio of apoptotic neuron in CA1 hippocampus region at 30 mg/kg/day, ig administered for 26 consecutive days by hematoxylin and eosin staining-based light microscopic analysis (reference value: 40.6 +/- 12.5%); assay type: ADME, organism-based; design: scale not given: the % may be the effect or the level left; conditions: in vivo, po
Procedure, shortened: (§5)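 Hippocampal CA1, CA3 and DG neurons were stained with H&E after the Aβ25-35 ICV model and 26-day intragastric dosing. Denatured cell index = denatured cells/total cells, n = 5. Values are mean ± SD, two-way ANOVA versus model.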

[30] = test system: Mus musculus; assay: as §4, with “in” for “in C57BL/6J mouse model of”, “induced C57BL/6J mouse model of” for “induced”, “CA3” for “CA1”, “80.2” for “40.6”, “8.6%)” for “12.5%)”; assay type: ADME, organism-based; design: scale not given: the % may be the effect or the level left; conditions: in vivo, po; procedure, shortened: as §5
[31] = test system: Mus musculus; assay: as §4, with “in” for “in C57BL/6J mouse model of”, “induced C57BL/6J mouse model of” for “induced”, “DG” for “CA1”, “55.8” for “40.6”, “7.2%)” for “12.5%)”; assay type: ADME, organism-based; design: scale not given: the % may be the effect or the level left; conditions: in vivo, po; procedure, shortened: as §5
[32] = Drug metabolism in Sprague-Dawley rat liver microsomes assessed as metabolic rate up to 180 mins in presence of NADPH by UV-based LC-MS/MS analysis; assay type: ADME, Microsome; conditions: 3 h
[33] = Metal chelating activity assessed as inhibition of Cu(II)-induced amyloid beta (1 to 42 residues) aggregation at 25 uM after 24 hrs by TEM assay
Procedure, shortened: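 Samples were prepared as for the ThT assay. 10 µL aliquots were applied to carbon-coated copper grids for 2 min, then stained with 3% phosphotungstic acid for 2 min and imaged by transmission electron microscopy.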

[34] = in vitro; conditions: PAMPA
[35] = in vitro; conditions: Sprague-Dawley, rat, liver microsomes

Sequence of 3',5'-cyclic-AMP phosphodiesterase 4D (Q08499 whole entry, the tested form may be a part): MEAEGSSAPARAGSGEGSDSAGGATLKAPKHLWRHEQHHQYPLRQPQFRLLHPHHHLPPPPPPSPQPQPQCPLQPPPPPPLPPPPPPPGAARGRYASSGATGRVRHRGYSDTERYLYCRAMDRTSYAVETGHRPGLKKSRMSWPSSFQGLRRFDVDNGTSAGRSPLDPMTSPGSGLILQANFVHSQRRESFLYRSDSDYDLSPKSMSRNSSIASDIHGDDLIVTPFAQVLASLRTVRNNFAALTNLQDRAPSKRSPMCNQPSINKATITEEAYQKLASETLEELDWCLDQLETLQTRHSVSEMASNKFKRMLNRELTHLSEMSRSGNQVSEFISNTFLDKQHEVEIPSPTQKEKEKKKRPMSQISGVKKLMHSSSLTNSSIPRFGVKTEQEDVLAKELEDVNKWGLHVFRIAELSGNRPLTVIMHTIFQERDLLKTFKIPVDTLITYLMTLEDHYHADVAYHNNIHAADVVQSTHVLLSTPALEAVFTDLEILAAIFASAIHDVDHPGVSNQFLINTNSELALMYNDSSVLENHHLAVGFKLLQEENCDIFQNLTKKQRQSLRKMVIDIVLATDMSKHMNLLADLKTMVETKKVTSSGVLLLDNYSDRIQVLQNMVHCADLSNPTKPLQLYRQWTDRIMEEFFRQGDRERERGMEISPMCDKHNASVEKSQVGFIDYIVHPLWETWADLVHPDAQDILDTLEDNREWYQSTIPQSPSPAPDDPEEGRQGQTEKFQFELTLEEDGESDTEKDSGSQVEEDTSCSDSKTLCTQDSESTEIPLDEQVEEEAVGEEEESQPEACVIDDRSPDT

In the case of `Cl.O=C(Nc1ccc(O)c2ncccc12)c1ccc(OC(F)F)c(OCC2CC2)c1`, the IC50 [1] is reported as 0.399 µM, the Activity [2] is reported as 0.6 equiv and the Activity [3] is reported as “Active”. The Activity [4] was “Active”, the Activity [5] was “Active” and the Activity [6] was “Active”. The Activity [7] was “Non-Toxic”, the Activity [8] was “Dose-dependent effect” and the Activity [9] was “Active”. The Activity [10] was “Non-Toxic”, the Activity [11] was “Non-Toxic” and the Activity [12] was “Non-Toxic”. For the same compound, the Activity [13] was “Non-Toxic”, the Activity [14] was “Non-Toxic” and the Activity [15] was “Non-Toxic”. The Activity [16] was “Non-Toxic”, the Activity [17] was “Non-Toxic” and the Activity [18] was “Non-Toxic”. For the same compound, the Activity [19] was “Non-Toxic”, the Activity [20] was “Non-Toxic” and the Activity [21] was “Active”. For the same compound, the Activity [22] was “Non-Toxic”, the Activity [23] was “Non-Toxic” and the Activity [24] was “Non-Toxic”. The Activity [25] was 15 cm/s, the Activity [26] was “Active” and the Activity [27] was 19 cm. The Time [28] was 6.8 s, the Activity [29] was 12.5% and the Activity [30] was 7.9%. For the same compound, the Activity [31] was 18.7%, the K [32] was 0.00767 min⁻¹ and the Activity [33] was “Active”. It also gave a Papp at 10 h, 100 ug/ml [34] of 129 nm/s and a half-life [35] of 1.5 h.

From ChEMBL document CHEMBL4422614 (Eur J Med Chem, 2019)
